From ChEMBL document CHEMBL1121902 (J Med Chem, 1981) come the findings set out here.

What is called logD is the decadic logarithm of the distribution of all forms, ionised or not, between an organic phase and buffer at a given pH.

Data set [1] relates to Canis familiaris. As to the kind of experiment: Concentration required to decrease hindlimb perfusion pressure(55 mmHg) in anesthetized dogs after intra arterial administration. The class given is functional, Canis lupus familiaris, Artery. The essentials: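 Anesthetized mongrel dogs, vascularly isolated pump-perfused hindlimb held at constant blood flow. Vascular resistance was read as change in perfusion pressure. Bolus intraarterial injections into the perfusion circuit, drugs in isotonic saline, rising doses with compound order randomized at each level. Dose to lower perfusion pressure by 55 mmHg was taken. Four dogs, mean ± SE.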

For data set [2], the system named is Canis familiaris. As to the kind of experiment: Compound was tested for its ability to block isoproterenol-induced contractile force in anesthetized dogs. The conditions noted are these: Canis lupus familiaris, read-out: pA2 app (converted).
Data set [3] in a line: Partition coefficient (logD7.4). The class given is physicochemical. The conditions noted are these: octanol/water, pH 7.4. The method in brief: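 Distribution between 1-octanol and 0.16 M pH 7.4 phosphate buffer (mutually presaturated). Compound at 10^-4 M in buffer was shaken 15 min with an equal volume of octanol, then centrifuged 10 min. Run in triplicate.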
Data set [4] concerns Canis familiaris. In words: Compound was tested for its ability to block isoproterenol-induced vasodilation in anesthetized dogs. The conditions noted are these: Canis lupus familiaris, read-out: pA2 app (converted).
Data set [5] concerns Canis familiaris. As to the kind of experiment: Compound was tested for its ability to block isoproterenol-induced increases in heart rate(HR) in anesthetized dogs. The conditions noted are these: Canis lupus familiaris, read-out: pA2 app (converted).
The species named for data set [6] is Canis familiaris. As to the kind of experiment: Vasodilator potency relative to propranolol. The class given is functional, Canis lupus familiaris. The method in brief:
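Anesthetized mongrel dogs with a vascularly isolated, pump-perfused hindlimb at constant blood flow; the read-out is the fall in perfusion pressure. Bolus intraarterial injections in isotonic saline into the perfusion system, lowest doses first, compound order randomized at each level; four dogs. Dose to lower pressure 55 mmHg determined.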

A short description of data set [7]: Beta adrenergic receptor antagonist potency relative to propranolol. It is filed as functional. The method in brief: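 Pentobarbital-anesthetized mongrel dogs. Isoproterenol dose-response curves (heart rate, contractile force, femoral artery flow) repeated after cumulative doses of 10, 100 and 1000 µg/kg of racemic hydrochloride in isotonic saline. Apparent pA2 taken from the curve shifts. […] One compound per dog, four dogs each.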

Counter-ions that a name gives are not always drawn.

In turn, `CC(C)NCC(O)COc1cccc2cc(O)ccc12` (stereo not given) came in with a Dose in the data set on Canis familiaris [1] of 2.45 mg. For the same molecule, the values for the Kb with Canis familiaris [2], in the data set with Canis familiaris [4] and with Canis familiaris [5] were 4.37 nM, 4.47 nM and 9.77 nM, respectively. This molecule returned a logD in data set [3] of 0.46. Also, the Relative potency in the data set filed under Canis familiaris [6] was 0.22; in data set [7] it was 3.82.
The molecule `CC(C)NCC(O)COc1cccc2ccccc12` (stereo not given) [PROPRANOLOL] yielded a Dose in the data set with Canis familiaris [1] of 0.55 mg.
In turn, `CC(C)NCC(O)COc1cccc2cccc(O)c12` (stereo not given) came in with a Dose with Canis familiaris [1] of 0.58 mg. Besides, the Kb is 155 nM in the data set with Canis familiaris [2], 55 nM in the data set with Canis familiaris [4] and 229 nM in the data set on Canis familiaris [5]. In data set [3], this molecule displayed a logD of 1.4. In addition, the Relative potency in the data set filed under Canis familiaris [6] came out at 0.94; in data set [7] it was 0.17.
For the molecule `CC(C)NCC(O)COc1cccc2c(O)cccc12` (stereo not given), in the data set with Canis familiaris [1], the Dose stood at 1.95 mg. For the same molecule, the results for the Kb in the data set on Canis familiaris [2], in the data set with Canis familiaris [4] and in the data set with Canis familiaris [5] were 32.4 nM, 20.9 nM and 75.9 nM, respectively. The molecule also showed a logD in data set [3] of 0.56. Further, the values for the Relative potency (in the data set listed under Canis familiaris [6]; in data set [7]) were 0.28 and 0.56, respectively.
`CC(C)NCC(O)COc1cccc2ccc(O)cc12` (stereo not given) came in with a Dose with Canis familiaris [1] of 2.8 mg. For the same molecule, the values for the Kb in the data set with Canis familiaris [2], in the data set with Canis familiaris [4] and in the data set on Canis familiaris [5] were 17.4 nM, 26.3 nM and 56.2 nM, respectively. Besides, the logD in data set [3] is 0.62. Further, the Relative potency stood at 0.2 in the data set listed under Canis familiaris [6] and 0.95 in data set [7].
For `CC(C)NCC(O)COc1cc(O)cc2ccccc12` (stereo not given), the Dose in the data set on Canis familiaris [1] turned out to be 10 mg. For the same molecule, the Kb was 107 nM with Canis familiaris [2], 58.9 nM in the data set with Canis familiaris [4] and 288 nM in the data set on Canis familiaris [5]. The molecule further registered a logD in data set [3] of 0.57. The values for the Relative potency (in the data set listed under Canis familiaris [6]; in data set [7]) were 0.06 and 0.16, respectively.
In the data set with Canis familiaris [1], `CC(C)NCC(O)COc1c(O)ccc2ccccc12` (stereo not given) came in with a Dose of 0.52 mg. Besides, the Kb in the data set with Canis familiaris [2] was 646 nM; in the data set with Canis familiaris [4] it was 468 nM; in the data set on Canis familiaris [5] it was 1350 nM. In data set [3], this molecule came in with a logD of 1.66. In addition, the Relative potency was determined as 1.07 in the data set listed under Canis familiaris [6] and 0.03 in data set [7].
On to `CC(C)NCC(O)COc1ccc(O)c2ccccc12` (stereo not given) [4-HYDROXYPROPRANOLOL SULFATE], for which the Dose in the data set on Canis familiaris [1] turned out to be 4.35 mg. Also, the Kb was 28.8 nM in the data set with Canis familiaris [2], 31.6 nM in the data set with Canis familiaris [4] and 45.7 nM in the data set with Canis familiaris [5]. For the same molecule, in data set [3], the pH-dependent lipophilicity (logD) was found to be 0.53. The Relative potency was determined as 0.13 in the data set filed under Canis familiaris [6] and 0.77 in data set [7].
